# The source made the active and inactive calls. The calls are words filed in the database; no cut-off is given here.
# Tests used:
# MCF7 [1] = experiment: Inhibition of clonogenic survival of human MCF7 cells after 10 days by microscopy; type: functional, cell-based; details: MCF7, 240 h
# Outline: (§1)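 Clonogenic survival: cells were treated at 0.1 to 20 µM for 10 days. Colonies were then fixed and stained, and counts were expressed as percent of vehicle control.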
# MDA-MB-231 [2] = experiment: Inhibition of clonogenic survival of endocrine-resistant human MDA-MB-231 cells after 10 days by microscopy; type: functional, cell-based; details: MDA-MB-231, 240 h; outline: as §1
# MCF7 [3] = experiment: Inhibition of clonogenic survival of tumor necrosis factor-resistant human MCF7 cells after 10 days by microscopy; type: functional, cell-based; details: MCF7, 240 h; outline: as §1
# MCF7 [4] = experiment: Induction of apoptosis in human MCF7 cells assessed as appearance of nucleosomes in cytoplasm at 8.3 uM after 24 hrs by ELISA relative to DMSO control; type: functional
# Outline: (§2)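 Apoptosis in MCF-7 cells was measured by a cell death detection ELISA after 24 h exposure at 8.3 or 9.4 µM. Values are mean ± SE of three independent experiments.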
# [5] = Antiproliferative activity against human MCF10A cells at 100 uM after 24 hrs by MTT assay; type: cell-based; details: mcf-10a
# Outline: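 Normal MCF10A breast epithelial cells were exposed to drug at 0.1–100 µM for 24 h, and proliferation was measured. Values are mean ± SE of four independent experiments.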
# MCF7 [6] = experiment: Selectivity for tumor necrosis factor-resistant human MCF7 cells over human MCF10A cells
# MCF7 [7] = experiment: Increase in endogenous sphingosine-1-phosphate level in human MCF7 cells at 10 uM after by ESI/MS/MS analysis; type: functional, cell-based
# Outline: (§3)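 MCF-7, MDA-MB-231 or MCF-7TN-R cells were treated at 10 µM for 24 h, and cellular sphingolipid species were then quantified. Values are mean ± SE of two independent experiments.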
# MDA-MB-231 [8] = experiment: Increase in endogenous sphingosine-1-phosphate level in endocrine-resistant human MDA-MB-231 cells at 10 uM after by ESI/MS/MS analysis; type: functional, cell-based; outline: as §3
# MCF7 [9] = experiment: Increase in endogenous sphingosine-1-phosphate level in tumor necrosis factor-resistant human MCF7 cells at 10 uM after by ESI/MS/MS analysis; type: functional, cell-based; outline: as §3
# MCF7 [10] = experiment: Inhibition of clonogenic survival of human MCF7 cells at 0.1 to 20 uM after 10 days by microscopy; type: functional, cell-based; outline: as §1
# MDA-MB-231 [11] = experiment: Inhibition of clonogenic survival of endocrine-resistant human MDA-MB-231 cells at 0.1 to 20 uM after 10 days by microscopy; type: functional, cell-based; outline: as §1
# MCF7 [12] = experiment: Inhibition of clonogenic survival of tumor necrosis factor-resistant human MCF7 cells at 0.1 to 20 uM after 10 days by microscopy; type: functional, cell-based; outline: as §1
# MCF7 [13] = experiment: Induction of apoptosis in human MCF7 cells assessed as appearance of nucleosomes in cytoplasm at 9.4 uM after 24 hrs by ELISA relative to DMSO control; type: functional; outline: as §2
# MCF7 [14] = experiment: Increase in endogenous dihydrosphingosine level in tumor necrosis factor-resistant human MCF7 cells at 10 uM after 24 hrs by ESI/MS/MS analysis relative to DMSO control; type: functional; outline: as §3
# MCF7 [15] = experiment: Decrease in endogenous sphingosine-1-phosphate level in human MCF7 cells at 10 uM after by ESI/MS/MS analysis; type: functional, cell-based; outline: as §3
# MDA-MB-231 [16] = experiment: Decrease in endogenous sphingosine-1-phosphate level in endocrine-resistant human MDA-MB-231 cells at 10 uM after by ESI/MS/MS analysis; type: functional, cell-based; outline: as §3
# MCF7 [17] = experiment: Decrease in endogenous sphingosine-1-phosphate level in tumor necrosis factor-resistant human MCF7 cells at 10 uM after by ESI/MS/MS analysis; type: functional, cell-based; outline: as §3
Compound,IC50 (MCF7 [1]) [µM],IC50 (MDA-MB-231 [2]) [µM],IC50 (MCF7 [3]) [µM],fold change (FC) (MCF7 [4]),Activity [5],Ratio (MCF7 [6]),Activity (MCF7 [7]),Activity (MDA-MB-231 [8]),Activity (MCF7 [9]),Activity (MCF7 [10]),Activity (MDA-MB-231 [11]),Activity (MCF7 [12]),fold change (FC) (MCF7 [13]),fold change (FC) (MCF7 [14]),Activity (MCF7 [15]),Activity (MDA-MB-231 [16]),Activity (MCF7 [17])
CCCCCCCCCCCCC/C=C/[C@@H](O)[C@H](CO)NC(=O)CCCCCCC,4.2,3,8.6,5,Non-toxic,>50,Active,Active,Active,–,–,–,–,–,–,–,–
CCCCCCCCCCCCCCNC(=O)[C@H](CO)NCc1ccccc1,5,10.5,15.2,–,–,–,–,–,–,Active,Active,Active,–,–,–,–,–
CCCCCCCCCCCCCCNC(=O)[C@H](CO)NC(=O)C1CCCCC1,7.2,11.5,23.5,–,–,–,–,–,–,Active,Active,Active,–,–,–,–,–
CCCCCCCCCCCCCCNC(=O)[C@H](CO)NC(=O)C(C)(C)C,6.7,6.1,11.1,–,–,–,–,–,–,Active,Active,Active,–,–,–,–,–
CCCCCCCCCCCCCCNC(=O)[C@H](CO)NC(C)=O,44.7,75.1,52.7,–,–,–,–,–,–,Active,Active,Active,–,–,–,–,–
CCCCCCCCCCCCCCNC(=O)[C@H](CO)/N=C/c1ccccc1,4.7,2.4,7.7,–,Non-toxic,–,–,–,–,Active,Active,Active,5.4,50,Active,Active,Active
CCCCCCCCCCCCCCNC(=O)[C@H](CO)NC(=O)c1cc(OC)cc(OC)c1,11.2,6.6,15,–,–,–,–,–,–,Active,Active,Active,–,–,–,–,–
"CCCCCCCCCCCCCCC[C@H](O)[C@@H](CO)NC(=O)CCCCCCC (single isomer, unassigned)",31.7,41.4,49.6,–,–,–,–,–,–,–,–,–,–,–,–,–,–

# — ChEMBL document CHEMBL1153523, “Design, synthesis, and biological activity of a family of novel ceramide analogues in chemoresistant breast cancer cells” (J Med Chem, 2009)
